The text below walks through data of the RNAGym collection of RNA variant scans (doi:10.1101/gad.245936.114).

To fix the notation:
B1: tRNA (parent)
chain: CUCUCGGUAGCCAAGUUGGUUUAAGGCGCAAGACUUUAAUUUAUCACUACGAAAUCUUGAGAUCGGGCGUUCGACUCGCCCCCGGGAGAUUUUUUCCUCGAGCAA

This sample holds only a part of the variants without activity.

This series covers variants of B1. Kind of series: nonsense suppression (GFP-seq) (ratio to wild type); higher = more function; SUP4oc tRNA, yeast GFP reporter sort-seq. Summed up: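 Raffinose/galactose medium with 80 mg/L adenine was used to grow yeast carrying genome-integrated tRNA variants (~3% random-mutation library), RFP, and a galactose-driven GFP ochre reporter. Cells went into GFP/RFP bins, which were Illumina-sequenced, and variants with ≥100 reads and ≥30 cells were scored. Nonsense suppression (GFPSEQ) is the per-bin median GFP/RFP weighted by estimated cell share and expressed relative to the unmutated parent tRNA.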
Take U4G A13G U16C: the nonsense suppression is 0.0797.

For the variant U4C U55A G67A C79G C83G, the nonsense suppression was no more than 0.026.

Regarding U4G A23U A24C A33U G67A G84C A87G G88C, the nonsense suppression was no more than 0.026.

U2G G10A C11G U20G A33G: the nonsense suppression was no more than 0.026.

In the case of U4A A13U, the nonsense suppression is 0.18.

As for U4A A13C, the nonsense suppression came out at 0.294.

As for C3G G61C, the nonsense suppression turned out to be 0.0292.

Take C3U U8C: the nonsense suppression was 0.0916.

Turning to U4A C77U, the nonsense suppression was determined as 0.0506.

As to C3U G61A, the nonsense suppression stood at 0.198.

For the variant C3U G61C, the nonsense suppression is 0.164.

As for C3G A54C, the nonsense suppression was found to be 0.0677.

With U4A U20C A31U U71G C80A, the nonsense suppression is no more than 0.026.

Consider C3U U21A, for which the nonsense suppression came out at 0.196.

As for C3U U21G, the nonsense suppression was determined as 0.137.

As for U4G A33G, the nonsense suppression is 0.0332.

U4C C27U G61A: the nonsense suppression was 0.205.

On to U4G C56U, for which the nonsense suppression was determined as 0.0355.

As to C3A A13U, the nonsense suppression came to 0.0379.

In the case of C3A A13C, the nonsense suppression is 0.0261.

As to U2G G85U, the nonsense suppression came to 0.0411.

U2G G85A: the nonsense suppression is no more than 0.026.

In the case of C3U A14G C80G, the nonsense suppression was no more than 0.026.

Turning to U4C U8G G65A, the nonsense suppression was no more than 0.026.

Regarding C3G C77A, the nonsense suppression was no more than 0.026.

Consider U4C U58G A74C, for which the nonsense suppression was no more than 0.026.

With U4C A9C G84A, the nonsense suppression is 0.0602.

Take C3A G65A C68U G86U: the nonsense suppression is no more than 0.026.

On to C3A A9G C64G, for which the nonsense suppression was no more than 0.026.

Consider U4C U22G G26U G73C G78C, for which the nonsense suppression was no more than 0.026.

Consider U2G A74C, for which the nonsense suppression is no more than 0.026.

Turning to U4C C80U, the nonsense suppression came out at 0.651.

For U2G A23G G66A, the nonsense suppression is no more than 0.026.

On to U2G U55G, for which the nonsense suppression is no more than 0.026.

U2G U55C: the nonsense suppression came out at 0.053.

U4C G7U U8C G69C: the nonsense suppression is no more than 0.026.

Take C3A A33U: the nonsense suppression was no more than 0.026.

With C3U G32A G67U G69C, the nonsense suppression is no more than 0.026.

Consider C3A G86C, for which the nonsense suppression was no more than 0.026.

As to C3U C29G C83G G88C, the nonsense suppression turned out to be 0.993.

With C3G A74G, the nonsense suppression is no more than 0.026.

As to C3A C12G G18U U20G G61U U70G C75G, the nonsense suppression was no more than 0.026.

In the case of U4C A30U, the nonsense suppression was found to be 0.0792.

As for U2G A14C G84C, the nonsense suppression was no more than 0.026.

On to C3A G28A G73A A74G, for which the nonsense suppression is no more than 0.026.

For U4A U63A, the nonsense suppression stood at 0.155.

Regarding U4C U35A C83A, the nonsense suppression was no more than 0.026.

Regarding U4G C75U, the nonsense suppression stood at 1.1.

U2G C83G: the nonsense suppression was no more than 0.026.

U4G A60U: the nonsense suppression came out at 1.12.

As to U4C C11A A33G A74U, the nonsense suppression was no more than 0.026.

Turning to C3U G10C U17G U22A G25C, the nonsense suppression is no more than 0.026.

For C3A U20C U55C, the nonsense suppression was no more than 0.026.

In the case of C3U G6C A9U A13G A23G A60G G69C, the nonsense suppression is no more than 0.026.

On to C3U G86A, for which the nonsense suppression worked out at 1.07.

In the case of C3A G25C U63A, the nonsense suppression is no more than 0.026.

Consider U4C G7U, for which the nonsense suppression amounted to 0.202.

As for U4C U17G G25C G66U U70C G84U, the nonsense suppression was no more than 0.026.

As to U4A G67C C68U, the nonsense suppression was no more than 0.026.

C3U U58C: the nonsense suppression worked out at 0.202.

As to U2G A33C A60U G73C, the nonsense suppression was no more than 0.026.

For the variant U4C A9G U22G, the nonsense suppression turned out to be 0.202.

As to C3G C27U U57C G59A G61A, the nonsense suppression is no more than 0.026.

As for U4G A23C G26U A62U G69C G84U, the nonsense suppression was 0.116.

For the variant C3G A33U C34U A62G G67C, the nonsense suppression was no more than 0.026.

For the variant U4G A24C, the nonsense suppression was determined as 0.134.

As for C3G A9G G59U, the nonsense suppression is no more than 0.026.

On to C3U U21C G61A, for which the nonsense suppression is 0.206.

For the variant C3G G15C U58G G88C, the nonsense suppression came to 0.344.

Turning to C3U A13G C34G, the nonsense suppression was found to be 0.439.

Consider C3A A89G, for which the nonsense suppression is no more than 0.026.

For the variant C3U A13C, the nonsense suppression worked out at 0.184.

Turning to C3U A13U, the nonsense suppression was determined as 0.194.

U4C A9G G15A A30U: the nonsense suppression is 0.0449.

On to U4A G85A, for which the nonsense suppression stood at 0.0324.

With C3G U55C, the nonsense suppression stood at 0.152.

For C3U C12U C82G, the nonsense suppression was no more than 0.026.

Regarding C3U G66C, the nonsense suppression is 0.0288.

For the variant U4C U22C G86A, the nonsense suppression was 1.16.

Regarding C3U U76A, the nonsense suppression amounted to 0.0398.

As to C3U U76C, the nonsense suppression came to 0.17.

Consider U4A U21A G66U, for which the nonsense suppression is no more than 0.026.

As for C3U C80U, the nonsense suppression was 0.0737.

Turning to C3A U20G G28U U57C G61C A74U G78C C79A, the nonsense suppression is no more than 0.026.

In the case of C3U A9U A30G A54U G67A, the nonsense suppression was no more than 0.026.

For C3G A30G C34G U55G G69C C79A, the nonsense suppression was no more than 0.026.

Turning to U4A U17A, the nonsense suppression came out at 0.174.

U4A U17A U22C: the nonsense suppression amounted to 0.0499.

Consider U4A A54U, for which the nonsense suppression was 0.191.

With U4A A9G G73U C77G G86U, the nonsense suppression was no more than 0.026.

For the variant C3A U57A C80U A89U, the nonsense suppression was no more than 0.026.

C3U U20G: the nonsense suppression came to 0.194.

Consider C3U A23U A30C, for which the nonsense suppression was no more than 0.026.

In the case of U2G C27U A30G C79U C83A, the nonsense suppression is no more than 0.026.

As for U4C U63C G67A, the nonsense suppression is no more than 0.026.

Regarding U4C U63G, the nonsense suppression worked out at 0.0946.

As to U4C A54C, the nonsense suppression was 1.01.

On to C3U C12G, for which the nonsense suppression is no more than 0.026.

Take C3U C12U: the nonsense suppression came out at 0.039.

On to U2G U20A U63C U76C, for which the nonsense suppression is no more than 0.026.

As to U4G A89U, the nonsense suppression came out at 0.0348.

Take C3U U20A G26A: the nonsense suppression was no more than 0.026.

U4C C27U: the nonsense suppression stood at 0.792.

Consider C3G U20C, for which the nonsense suppression stood at 0.0788.

Consider C3U C75U, for which the nonsense suppression worked out at 0.539.

On to U4G C5G U17C U63C A74U, for which the nonsense suppression was no more than 0.026.

Take C3G G65C C79U: the nonsense suppression was no more than 0.026.

Consider U4C G6U, for which the nonsense suppression worked out at 0.959.

Turning to C3U C72G, the nonsense suppression was no more than 0.026.

Turning to C3U U4C, the nonsense suppression stood at 0.859.

For C3G G7A C56G C79G, the nonsense suppression turned out to be 0.783.

In the case of U4A G19A A31U A62G, the nonsense suppression is no more than 0.026.

On to C3G A23G C27U C81A C83A G86A, for which the nonsense suppression is no more than 0.026.

In the case of U4C U16C A31U, the nonsense suppression is 0.97.

As for U4A G61U, the nonsense suppression came out at 0.194.

Take U4C A9U: the nonsense suppression came to 1.07.

Take U4C A9C: the nonsense suppression was 1.02.

U4C A9G: the nonsense suppression turned out to be 0.391.

For the variant C3G A31C C68G C77U, the nonsense suppression is no more than 0.026.

Regarding C3G A30G U58A, the nonsense suppression was no more than 0.026.

As for C3U U8G A54U U58G C83U, the nonsense suppression is no more than 0.026.

Take C3U G6U U22G C81G: the nonsense suppression is no more than 0.026.

Regarding C3G G78A, the nonsense suppression was no more than 0.026.

Turning to U4C A33G, the nonsense suppression was determined as 0.0434.

U4C A31G G65A: the nonsense suppression is no more than 0.026.

For the variant C3G U4C, the nonsense suppression was 0.399.

C3G U4G: the nonsense suppression came to 0.0277.

In the case of C3U G78C A89U, the nonsense suppression was no more than 0.026.

On to U4A C12U, for which the nonsense suppression was no more than 0.026.

For the variant U4C U20C, the nonsense suppression is 1.05.

For the variant C3G G85U, the nonsense suppression turned out to be 0.0369.

As for C3U, the nonsense suppression worked out at 0.739.

Consider U4A G10A U21G G28C, for which the nonsense suppression is no more than 0.026.

Consider U4A U57A, for which the nonsense suppression is no more than 0.026.

As for U4G A30U, the nonsense suppression stood at 0.0386.

For the variant C3G G59A G78U A87U, the nonsense suppression is no more than 0.026.

Take U4C A14U: the nonsense suppression turned out to be 0.0343.

As for C3A G15U G25A, the nonsense suppression is no more than 0.026.

Consider C3U C5U, for which the nonsense suppression came to 0.158.

U4C G73A: the nonsense suppression turned out to be 1.04.

In the case of C3U G6U, the nonsense suppression was 0.0343.

U2G G6C A89C: the nonsense suppression was no more than 0.026.

For the variant U2G U58G C83G, the nonsense suppression was no more than 0.026.

For C3U U20G G85A, the nonsense suppression stood at 0.214.

For the variant C3A G67U, the nonsense suppression is no more than 0.026.

As to U4A C83G G88C, the nonsense suppression was no more than 0.026.

Take U2G C77G: the nonsense suppression was no more than 0.026.

For U2G C77U, the nonsense suppression was no more than 0.026.

Consider U4C G86A, for which the nonsense suppression stood at 1.09.

Take U4C G86C: the nonsense suppression is 0.162.

U4G C5U: the nonsense suppression was determined as 0.0955.

With C3U U63A, the nonsense suppression came out at 0.12.

U4A G18A C77A: the nonsense suppression is no more than 0.026.

For C3G U8G, the nonsense suppression is no more than 0.026.

As for U4C G15A, the nonsense suppression is 0.746.

For the variant U4C A13C A24U, the nonsense suppression was found to be 0.488.

In the case of U4C C34G C82U, the nonsense suppression was determined as 0.179.

In the case of U4G A87C, the nonsense suppression is 0.0794.

Turning to C3A G78A, the nonsense suppression stood at 0.0776.

Turning to C3U C68U, the nonsense suppression stood at 0.201.

For U4A U22G, the nonsense suppression turned out to be 0.155.

For the variant C3U G10C A23U C83G G85A A89U, the nonsense suppression is no more than 0.026.

For the variant U4C U17C, the nonsense suppression came out at 1.04.

Regarding U4C A87G, the nonsense suppression worked out at 1.1.

For U4C A87C, the nonsense suppression was determined as 0.197.

Consider C3G G28A U55C G86U G88U, for which the nonsense suppression is no more than 0.026.

On to C3G C77A C83A, for which the nonsense suppression was no more than 0.026.
